From ChEMBL document CHEMBL1833921, “Synthesis and biological evaluation of phenstatin metabolites” (Bioorg Med Chem, 2011)

Legend:
NCI-H460 = experiment: Cytotoxicity against human NCI-H460 cells after 48 hrs by sulforhodamine B assay; type: functional; details: NCI-H460, 48 h
HL-60(TB) = experiment: Cytotoxicity against human HL-60(TB) cells after 48 hrs by sulforhodamine B assay; type: functional; details: HL-60, 48 h
COLO 205 = experiment: Cytotoxicity against human COLO205 cells after 48 hrs by sulforhodamine B assay; type: functional; details: COLO 205, 48 h
OVCAR-5 = experiment: Cytotoxicity against human OVCAR5 cells after 48 hrs by sulforhodamine B assay; type: functional; details: OVCAR-5, 48 h
UO-31 = experiment: Cytotoxicity against human UO31 cells after 48 hrs by sulforhodamine B assay; type: functional; details: UO-31, 48 h
SK-OV-3 = experiment: Cytotoxicity against human SKOV3 cells after 48 hrs by sulforhodamine B assay; type: functional; details: SK-OV-3, 48 h
MCF7 = experiment: Cytotoxicity against human MCF7 cells after 48 hrs by sulforhodamine B assay; type: functional; details: MCF7, 48 h
[1] = Inhibition of bovine brain tubulin polymerization after 30 mins by turbidimetry analysis; parameters: species or system Bos taurus
Procedure, shortened: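 Lyophilized bovine brain tubulin (97%) reconstituted to 5 mg/mL in 80 mM PIPES pH 6.9, 2 mM MgCl₂, 0.5 mM EGTA, 1.0 mM GTP and 5% glycerol. Compound in DMSO was added to this solution in a quartz cuvette at 0 °C. Assembly was followed as the rise in absorbance at 340 nm at 37 °C. IC₅₀ is the molar concentration halving the extent of assembly after 30 min.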

RXF 393 = experiment: Cytotoxicity against human RXF393 cells after 48 hrs by sulforhodamine B assay; type: functional; details: RXF 393, 48 h
A498 = experiment: Cytotoxicity against human A498 cells after 48 hrs by sulforhodamine B assay; type: functional; details: A498, 48 h
UACC-62 = experiment: Cytotoxicity against human UACC62 cells after 48 hrs by sulforhodamine B assay; type: functional; details: UACC-62, 48 h
SF-539 = experiment: Cytotoxicity against human SF539 cells after 48 hrs by sulforhodamine B assay; type: functional; details: SF-539, 48 h
DU-145 = experiment: Cytotoxicity against human DU145 cells after 48 hrs by sulforhodamine B assay; type: functional; details: DU-145, 48 h
A549 [2] = experiment: Cytotoxicity against human A549/ATCC cells after 48 hrs by sulforhodamine B assay; type: functional; details: A549, 48 h
SK-MEL-2 = experiment: Cytotoxicity against human SK-MEL-2 cells after 48 hrs by sulforhodamine B assay; type: functional; details: SK-MEL-2, 48 h
KM12 = experiment: Cytotoxicity against human KM12 cells after 48 hrs by sulforhodamine B assay; type: functional; details: KM12, 48 h
NCI-H322M = experiment: Cytotoxicity against human NCI-H322M cells after 48 hrs by sulforhodamine B assay; type: functional
OVCAR-4 = experiment: Cytotoxicity against human OVCAR4 cells after 48 hrs by sulforhodamine B assay; type: functional; details: OVCAR-4, 48 h
MDA-MB-435 = experiment: Cytotoxicity against human MDA-MB-435 cells after 48 hrs by sulforhodamine B assay; type: functional; details: MDA-MB-435, 48 h
NCI/ADR-RES = experiment: Cytotoxicity against human NCI/ADR-RES cells after 48 hrs by sulforhodamine B assay; type: functional
SK-MEL-28 = experiment: Cytotoxicity against human SK-MEL-28 cells after 48 hrs by sulforhodamine B assay; type: functional; details: SK-MEL-28, 48 h
CCRF-CEM = experiment: Cytotoxicity against human CCRF-CEM cells after 48 hrs by sulforhodamine B assay; type: functional
HCT-15 = experiment: Cytotoxicity against human HCT15 cells after 48 hrs by sulforhodamine B assay; type: functional; details: HCT-15, 48 h
OVCAR-3 = experiment: Cytotoxicity against human OVCAR3 cells after 48 hrs by sulforhodamine B assay; type: functional; details: OVCAR-3, 48 h
CAKI-1 = experiment: Cytotoxicity against human Caki1 cells after 48 hrs by sulforhodamine B assay; type: functional; details: CAKI-1, 48 h
SF-295 = experiment: Cytotoxicity against human SF295 cells after 48 hrs by sulforhodamine B assay; type: functional; details: SF-295, 48 h
MDA-MB-231 = experiment: Cytotoxicity against human MDA-MB-231/ATCC cells after 48 hrs by sulforhodamine B assay; type: functional; details: MDA-MB-231, 48 h
MDA-MB-468 = experiment: Cytotoxicity against human MDA-MB-468 cells after 48 hrs by sulforhodamine B assay; type: functional; details: MDA-MB-468, 48 h
M14 = experiment: Cytotoxicity against human M14 cells after 48 hrs by sulforhodamine B assay; type: functional; details: M14, 48 h
K562 = experiment: Cytotoxicity against human K562 cells after 48 hrs by sulforhodamine B assay; type: functional; details: K562, 48 h
HCT-116 = experiment: Cytotoxicity against human HCT116 cells after 48 hrs by sulforhodamine B assay; type: functional; details: HCT-116, 48 h
SN12C = experiment: Cytotoxicity against human SN12C cells after 48 hrs by sulforhodamine B assay; type: functional
NCI-H522 = experiment: Cytotoxicity against human NCI-H522 cells after 48 hrs by sulforhodamine B assay; type: functional; details: NCI-H522, 48 h
Hs-578T = experiment: Cytotoxicity against human HS578T cells after 48 hrs by sulforhodamine B assay; type: functional
EKVX = experiment: Cytotoxicity against human EKVX cells after 48 hrs by sulforhodamine B assay; type: functional
HCC 2998 = experiment: Cytotoxicity against human HCC2998 cells after 48 hrs by sulforhodamine B assay; type: functional; details: HCC 2998, 48 h
SF-268 = experiment: Cytotoxicity against human SF268 cells after 48 hrs by sulforhodamine B assay; type: functional; details: SF-268, 48 h
A549 [3] = experiment: Cytotoxicity against human A549 cells after 48 hrs by sulforhodamine B assay; type: functional; details: A549, 48 h
HL-60 = experiment: Cytotoxicity against human HL60 cells after 48 hrs by sulforhodamine B assay; type: functional; details: HL-60, 48 h
HT-29 = experiment: Cytotoxicity against human HT29 cells after 48 hrs by sulforhodamine B assay; type: functional; details: HT-29, 48 h

SMILES	GI50 (NCI-H460) [nM]	GI50 (HL-60(TB)) [nM]	GI50 (COLO 205) [nM]	GI50 (OVCAR-5) [nM]	GI50 (UO-31) [nM]	GI50 (SK-OV-3) [nM]	GI50 (MCF7) [nM]	IC50 [1] [nM]	GI50 (RXF 393) [nM]	GI50 (A498) [nM]	GI50 (UACC-62) [nM]	GI50 (SF-539) [nM]	GI50 (DU-145) [nM]	GI50 (A549 [2]) [nM]	GI50 (SK-MEL-2) [nM]	GI50 (KM12) [nM]	GI50 (MDA-MB-435) [nM]	GI50 (OVCAR-3) [nM]	GI50 (SF-295) [nM]	GI50 (HT-29) [nM]	also measured
COc1ccc(C(=O)c2cc(OC)c(O)c(OC)c2)cc1OC	3440	1250	14200	12900	2160	2200	433	> 100000	1880	3360	8410	2960	4490	59100	5290	1090	273	2330	2080	–	GI50 (NCI-H322M): 3440 nM; GI50 (OVCAR-4): > 100000 nM; GI50 (NCI/ADR-RES): 854 nM; GI50 (SK-MEL-28): 9460 nM; GI50 (CCRF-CEM): 4050 nM; GI50 (HCT-15): 2070 nM; GI50 (CAKI-1): 3010 nM; GI50 (MDA-MB-231): 4790 nM; GI50 (MDA-MB-468): 1970 nM; GI50 (M14): 902 nM; GI50 (K562): 666 nM; GI50 (HCT-116): 2500 nM; GI50 (SN12C): 6680 nM; GI50 (NCI-H522): 3640 nM; GI50 (Hs-578T): 4920 nM; GI50 (EKVX): > 100000 nM
COc1cc(C(=O)c2ccc3c(c2)oc(=O)n3S(C)(=O)=O)cc(OC)c1OC	2640	2520	2500	5770	6810	2840	4430	> 100000	4630	3110	5300	2360	3040	4680	5110	1150	289	1560	1610	–	GI50 (NCI-H322M): 5380 nM; GI50 (OVCAR-4): 22300 nM; GI50 (NCI/ADR-RES): 2030 nM; GI50 (HCC 2998): 6750 nM; GI50 (SF-268): 7950 nM; GI50 (SK-MEL-28): 11300 nM; GI50 (CCRF-CEM): 3350 nM; GI50 (HCT-15): 2000 nM; GI50 (CAKI-1): 2640 nM; GI50 (MDA-MB-231): 4850 nM; GI50 (MDA-MB-468): 2820 nM; GI50 (M14): 1360 nM; GI50 (K562): 588 nM; GI50 (HCT-116): 2310 nM; GI50 (SN12C): 7790 nM; GI50 (NCI-H522): 2340 nM; GI50 (Hs-578T): 3160 nM; GI50 (EKVX): 4580 nM
COc1ccc(C(=O)c2cc(OC)c(OC)c(OC)c2)c(OC)c1NC(C)=O	–	–	–	–	–	–	9600	> 50000	–	85.5	–	–	292	–	–	–	–	3300	293	4330	GI50 (A549 [3]): 4620 nM; GI50 (HL-60): 3530 nM
COc1ccc(C(=O)c2cc(OC)c(OC)c(OC)c2)c(O)c1O [HYDROXYPHENSTATIN]	–	–	–	–	–	–	–	800	–	–	–	–	144	–	–	–	–	–	120	–	–
COc1ccc(C(=O)c2cc(OC)c(OC)c(OC)c2)cc1N	–	–	–	–	–	–	–	1500	–	–	–	–	–	–	–	–	–	–	–	33	GI50 (A549 [3]): 57 nM; GI50 (HL-60): 30 nM
COc1cc(C(=O)c2ccc(OC)c(O)c2OC)cc(OC)c1O	1970	364	4830	4920	16600	912	1010	14900	755	1700	5010	611	818	3470	100000	409	282	363	1400	–	GI50 (NCI-H322M): 4990 nM; GI50 (OVCAR-4): 100000 nM; GI50 (NCI/ADR-RES): 515 nM; GI50 (HCC 2998): 2890 nM; GI50 (SF-268): 4250 nM; GI50 (SK-MEL-28): 100000 nM; GI50 (CCRF-CEM): 896 nM; GI50 (HCT-15): 611 nM; GI50 (CAKI-1): 1900 nM; GI50 (MDA-MB-231): 2160 nM; GI50 (MDA-MB-468): 864 nM; GI50 (M14): 455 nM; GI50 (K562): 153 nM; GI50 (HCT-116): 1410 nM; GI50 (SN12C): 13700 nM; GI50 (NCI-H522): 290 nM; GI50 (Hs-578T): 358 nM; GI50 (EKVX): 4760 nM
COc1ccc(C(=O)c2cc(OC)c(OC)c(OC)c2)c(N)c1	–	–	–	–	–	–	23	400	–	–	–	–	36	–	–	–	–	–	–	42	–
COc1ccc(C(=O)c2cc(OC)c(OC)c(OC)c2)c(OC)c1N	–	–	–	–	–	–	10.6	10000	–	22.1	–	–	27.4	–	–	–	< 10000	20.2	19.9	32.3	GI50 (A549 [3]): 39 nM; GI50 (HL-60): 33.1 nM
COc1ccc(/C=C/c2cc(OC)c(OC)c(OC)c2)c(O)c1O	–	–	–	–	–	–	–	1900	–	–	–	–	512	–	–	–	–	–	–	–	–
